According to article PMC3131532 (Chemistry & biology, 2011):

Columns and labels:
[1] = test system: PfSENP activity in parasite lysates; experiment: PfSUMO-pro processing assay in parasite lysates; type: biochemical, Plasmodium falciparum; settings: mixed stage lysates; VEA-260 0–200 µM; NEM 10 mM; hSUMO-VS 10 µM
How it was run: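 Soluble mixed-stage parasite lysate was pretreated with test compound, NEM or hSUMO-VS, then given PfSUMO-pro substrate. For the library screen, 10 µg lysate was preincubated 30 min at room temperature with 100 µM (final) test compound from a DMSO stock. PfSUMO-pro was then added at 10 µM final for 1 h at 37°C. Reactions were quenched with SDS loading dye, resolved by SDS-PAGE and stained with Gelcode Blue. Controls were DMSO-treated lysate and substrate without lysate.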

[2] = molecular target: T1, PfSENP1 (Plasmodium falciparum, UniProt Q8I583); experiment: PfSUMO-pro cleavage assay with recombinant PfSENP1; type: biochemical; settings: gel assay; VEA-260 0–200 µM; JCP analogs 0–300 µM; NEM 10 mM
How it was run: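 Recombinant PfSENP1, His6-tagged (imidazole-eluted) or untagged (released from CPD fusion with 100 µM InsP6), expressed in E. coli BL21(DE3) for 3 hr at 30°C after 0.1 mM IPTG induction. Enzyme pretreated with test compound or 10 mM N-ethylmaleimide; for the 0–200 µM series, PfSENP1 was 100 nM. PfSUMO-pro then added; reactions run on SDS-PAGE with Coomassie-type staining. No-enzyme substrate lane served as control.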

[3] = molecular target: T2, hSENP1 (Homo sapiens, UniProt Q9P0U3); experiment: SENP fluorogenic substrate; type: biochemical; settings: read-out: IC50 hSENP1; substrate QTGG-AFC
T2 sequence (Q9P0U3 419-644 limits assumed): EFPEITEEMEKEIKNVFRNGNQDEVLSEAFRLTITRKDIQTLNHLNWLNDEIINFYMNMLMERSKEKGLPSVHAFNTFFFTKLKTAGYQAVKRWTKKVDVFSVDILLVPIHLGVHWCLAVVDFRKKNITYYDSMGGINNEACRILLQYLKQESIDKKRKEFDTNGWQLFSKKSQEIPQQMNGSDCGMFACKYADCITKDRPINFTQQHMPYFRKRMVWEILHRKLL

[4] = molecular target: T3, hSENP6 (Homo sapiens, UniProt Q9GZR1); experiment: SENP fluorogenic substrate; type: biochemical; settings: read-out: IC50 hSENP6; substrate LRGG-AFC
T3 sequence (Q9GZR1 1-1112): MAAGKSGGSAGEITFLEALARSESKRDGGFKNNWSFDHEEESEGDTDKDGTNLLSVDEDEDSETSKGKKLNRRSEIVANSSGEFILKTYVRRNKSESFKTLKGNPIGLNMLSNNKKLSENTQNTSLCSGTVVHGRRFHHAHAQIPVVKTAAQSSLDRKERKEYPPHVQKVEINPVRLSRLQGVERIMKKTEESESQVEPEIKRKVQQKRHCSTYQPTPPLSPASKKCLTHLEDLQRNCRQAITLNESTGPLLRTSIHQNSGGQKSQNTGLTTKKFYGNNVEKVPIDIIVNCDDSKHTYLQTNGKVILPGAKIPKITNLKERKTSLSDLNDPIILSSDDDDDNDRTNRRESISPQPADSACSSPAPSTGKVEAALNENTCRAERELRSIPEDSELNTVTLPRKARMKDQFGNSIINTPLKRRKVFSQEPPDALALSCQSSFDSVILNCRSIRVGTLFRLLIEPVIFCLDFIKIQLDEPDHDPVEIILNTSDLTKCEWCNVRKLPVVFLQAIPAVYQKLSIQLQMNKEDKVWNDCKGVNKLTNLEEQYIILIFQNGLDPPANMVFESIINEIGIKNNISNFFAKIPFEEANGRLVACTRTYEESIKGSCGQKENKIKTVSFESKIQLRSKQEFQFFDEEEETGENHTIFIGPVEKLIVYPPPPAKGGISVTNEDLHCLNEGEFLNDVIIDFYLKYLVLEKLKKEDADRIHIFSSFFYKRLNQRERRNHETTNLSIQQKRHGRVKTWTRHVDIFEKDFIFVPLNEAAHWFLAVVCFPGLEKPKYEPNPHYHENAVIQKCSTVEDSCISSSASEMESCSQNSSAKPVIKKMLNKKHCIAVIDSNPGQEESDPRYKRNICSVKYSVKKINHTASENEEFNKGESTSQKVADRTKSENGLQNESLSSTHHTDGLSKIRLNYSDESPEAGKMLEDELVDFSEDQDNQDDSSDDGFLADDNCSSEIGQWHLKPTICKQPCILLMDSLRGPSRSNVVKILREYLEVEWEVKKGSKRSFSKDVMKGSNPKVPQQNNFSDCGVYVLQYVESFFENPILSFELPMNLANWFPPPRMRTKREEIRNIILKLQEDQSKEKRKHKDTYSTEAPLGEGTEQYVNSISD

[5] = molecular target: T1, PfSENP1; experiment: Reversibility of PfSENP1 inhibition; type: biochemical; settings: 200 µM inhibitor, 2 hr 37°C, then dilution and Ni-NTA enrichment
How it was run: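 PfSENP1 (200 nM) exposed to test compound (200 µM), N-ethylmaleimide (10 mM) or DMSO for 2 hr at 37°C. Input sample taken. Treated enzyme then diluted, recaptured on Ni2+-NTA and eluted with 300 mM imidazole. Input and eluate each added to PfSUMO-pro; cleavage resolved by SDS-PAGE with protein stain.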

[6] = test system: falcipains 1/2/3; experiment: Competition for labeling with activity-based probes; type: biochemical, Plasmodium falciparum; settings: mixed-stage lysates; VEA-260 0–250 µM
How it was run: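 Mixed-stage P. falciparum total lysates were pretreated with test compound (0–250 µM), or with unlabelled DCG-04 (100 µM) as a competition control, then labelled with 125I-DCG-04. Proteins were resolved by SDS-PAGE, and residual probe labelling was read by autoradiography.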

[7] = molecular target: T4, hSENP8 (deNEDDylase) (Homo sapiens, UniProt Q96LD8); experiment: fluorogenic substrate; type: biochemical; settings: read-out: IC50 hSENP8 (deNEDDylase); substrate LRGG-AFC
T4 sequence (Q96LD8 1-212): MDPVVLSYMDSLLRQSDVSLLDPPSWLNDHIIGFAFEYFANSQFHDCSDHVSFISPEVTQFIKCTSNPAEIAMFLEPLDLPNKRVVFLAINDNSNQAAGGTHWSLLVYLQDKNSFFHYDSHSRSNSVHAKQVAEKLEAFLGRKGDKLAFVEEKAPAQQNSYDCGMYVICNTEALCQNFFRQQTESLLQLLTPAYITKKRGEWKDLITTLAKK

[8] = molecular target: T5, UCH-L3 (Homo sapiens, UniProt P15374); experiment: DUB fluorogenic substrate; type: biochemical; settings: read-out: IC50 UCH-L3; substrate LRGG-AFC
T5 sequence (P15374 1-230): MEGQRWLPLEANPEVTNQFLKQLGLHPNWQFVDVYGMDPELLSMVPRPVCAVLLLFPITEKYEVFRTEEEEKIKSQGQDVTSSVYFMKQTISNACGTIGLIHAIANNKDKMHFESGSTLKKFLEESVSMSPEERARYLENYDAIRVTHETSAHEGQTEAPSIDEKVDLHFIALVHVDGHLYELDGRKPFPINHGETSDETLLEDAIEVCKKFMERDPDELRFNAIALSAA

[9] = molecular target: T1, PfSENP1; experiment: SENP fluorogenic substrate; type: biochemical; settings: read-out: IC50 PfSENP1; substrate QTGG-AFC
[10] = molecular target: T6, hSENP2 (Homo sapiens, UniProt Q9HC62); experiment: SENP fluorogenic substrate; type: biochemical; settings: read-out: IC50 hSENP2; substrate QTGG-AFC
T6 sequence (Q9HC62 1-589): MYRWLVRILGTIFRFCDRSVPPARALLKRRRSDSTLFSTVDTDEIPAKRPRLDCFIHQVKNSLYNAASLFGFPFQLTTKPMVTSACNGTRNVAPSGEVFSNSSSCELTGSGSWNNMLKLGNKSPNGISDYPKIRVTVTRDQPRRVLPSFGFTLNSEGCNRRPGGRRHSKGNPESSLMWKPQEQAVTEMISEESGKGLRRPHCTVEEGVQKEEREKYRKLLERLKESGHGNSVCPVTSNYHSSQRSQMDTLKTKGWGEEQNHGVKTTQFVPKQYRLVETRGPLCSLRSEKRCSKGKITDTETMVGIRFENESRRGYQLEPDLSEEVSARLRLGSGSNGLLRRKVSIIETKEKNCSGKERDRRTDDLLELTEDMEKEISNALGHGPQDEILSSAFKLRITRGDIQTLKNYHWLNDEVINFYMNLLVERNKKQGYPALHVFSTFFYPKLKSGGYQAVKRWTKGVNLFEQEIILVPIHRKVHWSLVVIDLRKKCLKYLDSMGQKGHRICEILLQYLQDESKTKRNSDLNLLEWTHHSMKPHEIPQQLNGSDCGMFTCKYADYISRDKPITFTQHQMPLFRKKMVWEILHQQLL

CCN1C(=O)C=CC1=O [NEM, N-ethylmaleimide, reference compound]
inhibition of PfSENP activity in parasite lysates [1]: processing activity could be blocked | inhibition of PfSUMO-pro cleavage by recombinant PfSENP1 [2]: cleavage was inhibited

O=C(O)c1cccc(C(=O)NCc2ccc(C(=O)NNC(=O)[C@H]3O[C@@H]3C(=O)N(Cc3cccc4ccccc34)Cc3cccc4ccccc34)cc2)c1 [VEA-260]
IC50 [3]: 7.1 µM | IC50 [4]: > 100 µM | reversibility of PfSENP1 inhibition [5]: irreversible inhibitor | inhibition of falcipains (residual probe labeling) [6]: did not inhibit any of the falcipains | IC50 [7]: 9.1 µM | inhibition of PfSENP activity in parasite lysates [1]: as potent as the original JCP-666 | IC50 [8]: ~100 µM | IC50 [9]: 16.2 µM | IC50 [10]: 3.7 µM | inhibition of PfSUMO-pro cleavage by recombinant PfSENP1 [2]: as potent as the original JCP-666
